Source: ChEMBL document CHEMBL1781932 (J Med Chem, 2011)
In brackets after ≈: the same amount, converted by molar mass.

What was measured:
Type in all cases: functional
Pseudomonas aeruginosa = assay: Antimicrobial activity against tetracycline-susceptible Pseudomonas aeruginosa isolate 111 by CLSI dilution method
Procedure, shortened: (§1)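 Broth microdilution per CLSI in fresh cation-adjusted Mueller Hinton broth, kept at 4 °C before testing, with defibrinated horse blood added as appropriate. Strains were from ATCC. MIC in µg/mL. Runs were accepted when comparator antibiotics against ATCC quality-control strains fell within recommended ranges.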

Streptococcus pneumoniae [1] = assay: Antimicrobial activity against tetracycline-susceptible Streptococcus pneumoniae isolate 106 by CLSI dilution method; procedure, shortened: as §1
Enterococcus faecalis [2] = assay: Antimicrobial activity against tetracycline-susceptible Enterococcus faecalis isolate 103 by CLSI dilution method; procedure, shortened: as §1
Enterococcus faecalis [3] = assay: Antimicrobial activity against tetracycline-resistant Enterococcus faecalis isolate 159 harboring […] gene by CLSI dilution method
Enterobacter cloacae = assay: Antimicrobial activity against tetracycline-susceptible Enterobacter cloacae isolate 108 by CLSI dilution method; procedure, shortened: as §1
Acinetobacter baumannii = assay: Antimicrobial activity against tetracycline-susceptible Acinetobacter baumannii isolate 110 by CLSI dilution method; procedure, shortened: as §1
Staphylococcus aureus [4] = assay: Antimicrobial activity against tetracycline-resistant Staphylococcus aureus isolate 158 harboring tetK gene by CLSI dilution method
Escherichia coli [5] = assay: Antimicrobial activity against tetracycline-resistant Escherichia coli isolate 155 harboring tetA gene by CLSI dilution method
Klebsiella pneumoniae [6] = assay: Antimicrobial activity against tetracycline-susceptible Klebsiella pneumoniae isolate 109 by CLSI dilution method; procedure, shortened: as §1
Klebsiella pneumoniae [7] = assay: Antimicrobial activity against tetracycline-resistant Klebsiella pneumoniae isolate 153 harboring tetA gene by CLSI dilution method
Streptococcus pneumoniae [8] = assay: Antimicrobial activity against tetracycline-resistant Streptococcus pneumoniae isolate 160 harboring tetM gene by CLSI dilution method
Staphylococcus aureus [9] = assay: Antimicrobial activity against tetracycline-susceptible Staphylococcus aureus isolate 101 by CLSI dilution method
Staphylococcus aureus [10] = assay: Antimicrobial activity against methicillin-, tetracycline-resistant Staphylococcus aureus isolate 161 harboring tetM gene by CLSI dilution method
Escherichia coli [11] = assay: Antimicrobial activity against tetracycline-susceptible Escherichia coli isolate 107 by CLSI dilution method; procedure, shortened: as §1

SMILES | MIC (Pseudomonas aeruginosa) | MIC (Streptococcus pneumoniae [1]) | MIC (Enterococcus faecalis [2]) | MIC (Enterococcus faecalis [3]) | MIC (Enterobacter cloacae) | MIC (Acinetobacter baumannii) | MIC (Staphylococcus aureus [4]) | MIC (Escherichia coli [5]) | MIC (Klebsiella pneumoniae [6]) | MIC (Klebsiella pneumoniae [7]) | MIC (Streptococcus pneumoniae [8]) | MIC (Staphylococcus aureus [9]) | MIC (Staphylococcus aureus [10]) | MIC (Escherichia coli [11])
CN(C)Cc1ccc2c(F)c3c(c(O)c2c1)C(=O)C1=C(O)[C@]2(O)C(=O)C(C(N)=O)=C(O)[C@@H](N(C)C)[C@@H]2C[C@@H]1C3 | 32 µg/mL (≈ 59.3 µM) | 0.0156 µg/mL (≈ 0.0289 µM) | 0.25 µg/mL (≈ 0.463 µM) | 1 µg/mL (≈ 1.85 µM) | 4 µg/mL (≈ 7.41 µM) | 0.5 µg/mL (≈ 0.927 µM) | 0.25 µg/mL (≈ 0.463 µM) | 4 µg/mL (≈ 7.41 µM) | 2 µg/mL (≈ 3.71 µM) | 4 µg/mL (≈ 7.41 µM) | 8 µg/mL (≈ 14.8 µM) | 0.5 µg/mL (≈ 0.927 µM) |  | 
CN(C)C1CN(Cc2ccc3cc4c(c(O)c3c2)C(=O)C2=C(O)[C@]3(O)C(=O)C(C(N)=O)=C(O)[C@@H](N(C)C)[C@@H]3C[C@@H]2C4)C1 | > 32 µg/mL | 0.0625 µg/mL (≈ 0.108 µM) | 1 µg/mL (≈ 1.73 µM) |  |  | 4 µg/mL (≈ 6.94 µM) | 1 µg/mL (≈ 1.73 µM) | 16 µg/mL (≈ 27.7 µM) |  | 8 µg/mL (≈ 13.9 µM) | 1 µg/mL (≈ 1.73 µM) | 2 µg/mL (≈ 3.47 µM) |  | 
CN(C)[C@@H]1C(O)=C(C(N)=O)C(=O)[C@@]2(O)C(O)=C3C(=O)c4c(cc5ccc(CN6CC(C#N)C6)cc5c4O)C[C@H]3C[C@@H]12 | > 32 µg/mL | 0.25 µg/mL (≈ 0.448 µM) | 1 µg/mL (≈ 1.79 µM) | 4 µg/mL (≈ 7.16 µM) |  |  | 1 µg/mL (≈ 1.79 µM) | > 32 µg/mL | 8 µg/mL (≈ 14.3 µM) | 32 µg/mL (≈ 57.3 µM) | 1 µg/mL (≈ 1.79 µM) | 1 µg/mL (≈ 1.79 µM) | 2 µg/mL (≈ 3.58 µM) | 4 µg/mL (≈ 7.16 µM)
CCNCc1ccc2c(F)c3c(c(O)c2c1)C(=O)C1=C(O)[C@]2(O)C(=O)C(C(N)=O)=C(O)[C@@H](N(C)C)[C@@H]2C[C@@H]1C3 | 16 µg/mL (≈ 29.7 µM) | 0.0313 µg/mL (≈ 0.058 µM) | 0.25 µg/mL (≈ 0.463 µM) | 2 µg/mL (≈ 3.71 µM) | 2 µg/mL (≈ 3.71 µM) | 1 µg/mL (≈ 1.85 µM) |  | 8 µg/mL (≈ 14.8 µM) | 4 µg/mL (≈ 7.41 µM) | 8 µg/mL (≈ 14.8 µM) |  | 0.5 µg/mL (≈ 0.927 µM) | 2 µg/mL (≈ 3.71 µM) | 1 µg/mL (≈ 1.85 µM)
CN(C)[C@@H]1C(O)=C(C(N)=O)C(=O)[C@@]2(O)C(O)=C3C(=O)c4c(c(F)c5ccc(CNC6CC6)cc5c4O)C[C@H]3C[C@@H]12 | > 32 µg/mL | 0.0625 µg/mL (≈ 0.113 µM) | 0.5 µg/mL (≈ 0.907 µM) | 2 µg/mL (≈ 3.63 µM) | 4 µg/mL (≈ 7.25 µM) | 0.25 µg/mL (≈ 0.453 µM) |  | 8 µg/mL (≈ 14.5 µM) | 4 µg/mL (≈ 7.25 µM) | 8 µg/mL (≈ 14.5 µM) |  |  | 2 µg/mL (≈ 3.63 µM) | 2 µg/mL (≈ 3.63 µM)
COc1c2c(c(O)c3cc(CNC(C)(C)C)ccc13)C(=O)C1=C(O)[C@]3(O)C(=O)C(C(N)=O)=C(O)[C@@H](N(C)C)[C@@H]3C[C@@H]1C2 | 16 µg/mL (≈ 27.6 µM) | 0.0156 µg/mL (≈ 0.0269 µM) | 0.25 µg/mL (≈ 0.431 µM) |  |  | 2 µg/mL (≈ 3.45 µM) | 0.25 µg/mL (≈ 0.431 µM) | 8 µg/mL (≈ 13.8 µM) |  | 8 µg/mL (≈ 13.8 µM) | 0.5 µg/mL (≈ 0.863 µM) | 0.25 µg/mL (≈ 0.431 µM) |  | 1 µg/mL (≈ 1.73 µM)
COc1c2c(c(O)c3cc(CN(C)C)ccc13)C(=O)C1=C(O)[C@]3(O)C(=O)C(C(N)=O)=C(O)[C@@H](N(C)C)[C@@H]3C[C@@H]1C2 | 32 µg/mL (≈ 58 µM) | 0.0156 µg/mL (≈ 0.0283 µM) | 0.25 µg/mL (≈ 0.453 µM) |  |  | 1 µg/mL (≈ 1.81 µM) | 0.25 µg/mL (≈ 0.453 µM) | 8 µg/mL (≈ 14.5 µM) | 4 µg/mL (≈ 7.25 µM) |  | 0.25 µg/mL (≈ 0.453 µM) | 0.25 µg/mL (≈ 0.453 µM) | 2 µg/mL (≈ 3.63 µM) | 
CN(C)c1c2c(c(O)c3cc(CN4CCCC4)ccc13)C(=O)C1=C(O)[C@]3(O)C(=O)C(C(N)=O)=C(O)[C@@H](N(C)C)[C@@H]3C[C@@H]1C2 | > 32 µg/mL | < 0.0156 µg/mL | 0.25 µg/mL (≈ 0.423 µM) | 2 µg/mL (≈ 3.39 µM) | 16 µg/mL (≈ 27.1 µM) | 16 µg/mL (≈ 27.1 µM) | 0.5 µg/mL (≈ 0.846 µM) | 8 µg/mL (≈ 13.5 µM) |  | 32 µg/mL (≈ 54.2 µM) |  | 0.5 µg/mL (≈ 0.846 µM) | 2 µg/mL (≈ 3.39 µM) | 2 µg/mL (≈ 3.39 µM)
COc1c2c(c(O)c3cc(F)ccc13)C(=O)C1=C(O)[C@]3(O)C(=O)C(C(N)=O)=C(O)[C@@H](N(C)C)[C@@H]3C[C@@H]1C2 | > 32 µg/mL |  | 0.5 µg/mL (≈ 0.976 µM) |  | > 32 µg/mL | 1 µg/mL (≈ 1.95 µM) | 0.125 µg/mL (≈ 0.244 µM) | 16 µg/mL (≈ 31.2 µM) | 32 µg/mL (≈ 62.4 µM) | > 32 µg/mL | 8 µg/mL (≈ 15.6 µM) | 0.125 µg/mL (≈ 0.244 µM) | 0.5 µg/mL (≈ 0.976 µM) | 16 µg/mL (≈ 31.2 µM)
CN(C)Cc1cccc2c(O)c3c(cc12)C[C@H]1C[C@H]2[C@H](N(C)C)C(O)=C(C(N)=O)C(=O)[C@@]2(O)C(O)=C1C3=O | > 32 µg/mL | 0.25 µg/mL (≈ 0.479 µM) | 1 µg/mL (≈ 1.92 µM) | 32 µg/mL (≈ 61.4 µM) | > 32 µg/mL | 16 µg/mL (≈ 30.7 µM) | 0.5 µg/mL (≈ 0.959 µM) | > 32 µg/mL |  | > 32 µg/mL | 2 µg/mL (≈ 3.83 µM) | 1 µg/mL (≈ 1.92 µM) |  | 4 µg/mL (≈ 7.67 µM)
